ChEMBL document CHEMBL1137710, “Synthesis and in vitro antitumor activity of new quinoxaline derivatives” (2009)

Legend:
Type in all cases: functional
[1] = tested on: HCT-116; experiment: Growth inhibition of human HCT116 cells after 48 hrs by sulforhodamine B assay; conditions: HCT-116, 48 h
In short: (§1)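 NCI 60-human-tumor-cell-line panel, with compounds tested over a 5-log dose range. Values are taken from dose-response curves as log10 molar concentrations: GI50 is 50% net growth inhibition, TGI is total growth inhibition, and LC50 is 50% net cell death.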

[2] = tested on: SNB-75; experiment: Growth inhibition of human SNB75 cells after 48 hrs by sulforhodamine B assay; conditions: SNB-75, 48 h
In short: (§2)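 Run in the NCI 60-human-tumour-cell-line panel, tested over a 5-log dose range. Dose–response curves gave three values per cell line, each as a log10 molar concentration: GI50 (50% inhibition of net cell growth), TGI (total inhibition of net growth) and LC50 (50% net cell death). The mean graph midpoint is the arithmetic mean over all lines, with insensitive lines entered at the highest concentration tested.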

[3] = tested on: NCI-H23; experiment: Growth inhibition of human NCI-H23 cells after 48 hrs by sulforhodamine B assay; conditions: NCI-H23, 48 h; in short: as §1
[4] = tested on: K562; experiment: Growth inhibition of human K562 cells after 48 hrs by sulforhodamine B assay; conditions: K562, 48 h; in short: as §1
[5] = tested on: NCI/ADR-RES; experiment: Growth inhibition of human NCI/ADR-RES cells after 48 hrs by sulforhodamine B assay; in short: as §1
[6] = tested on: NCI-H226; experiment: Growth inhibition of human NCI-H226 cells after 48 hrs by sulforhodamine B assay; conditions: NCI-H226, 48 h; in short: as §1
[7] = tested on: HL-60(TB); experiment: Growth inhibition of human HL-60(TB) cells after 48 hrs by sulforhodamine B assay; conditions: HL-60, 48 h
In short: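 Tested only on compounds active in a three-line prescreen, in the NCI 60-human-tumour-cell-line panel over a 5-log dose range. Values come from dose–response curves as log10 molar GI50, the concentration inhibiting 50% net cell growth. Log10 TGI (total growth inhibition) and log10 LC50 (50% net cell death) were derived too. Mean graph midpoints include insensitive lines at the highest concentration tested.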

[8] = tested on: SR; experiment: Growth inhibition of human SR cells after 48 hrs by sulforhodamine B assay; in short: as §2
[9] = tested on: DU-145; experiment: Growth inhibition of human DU145 cells after 48 hrs by sulforhodamine B assay; conditions: DU-145, 48 h; in short: as §1
[10] = tested on: SN12C; experiment: Growth inhibition of human SN12C cells after 48 hrs by sulforhodamine B assay; in short: as §2
[11] = tested on: HT-29; experiment: Growth inhibition of human HT-29 cells after 48 hrs by sulforhodamine B assay; conditions: HT-29, 48 h; in short: as §1
[12] = tested on: EKVX; experiment: Growth inhibition of human EKVX cells after 48 hrs by sulforhodamine B assay; in short: as §1
[13] = tested on: BT-549; experiment: Growth inhibition of human BT549 cells after 48 hrs by sulforhodamine B assay; conditions: BT-549, 48 h; in short: as §1
[14] = tested on: LOX IMVI; experiment: Growth inhibition of human LOXIMVI cells after 48 hrs by sulforhodamine B assay; in short: as §1
[15] = tested on: A498; experiment: Growth inhibition of human A498 cells after 48 hrs by sulforhodamine B assay; conditions: A498, 48 h; in short: as §1
[16] = tested on: M14; experiment: Growth inhibition of human M14 cells after 48 hrs by sulforhodamine B assay; conditions: M14, 48 h; in short: as §1
[17] = tested on: RXF 393; experiment: Growth inhibition of human RXF393 cells after 48 hrs by sulforhodamine B assay; conditions: RXF 393, 48 h; in short: as §1
[18] = tested on: UACC-62; experiment: Growth inhibition of human UACC62 cells after 48 hrs by sulforhodamine B assay; conditions: UACC-62, 48 h; in short: as §2
[19] = tested on: A549; experiment: Growth inhibition of human A549 cells after 48 hrs by sulforhodamine B assay; conditions: A549, 48 h; in short: as §1
[20] = tested on: HOP-92; experiment: Growth inhibition of human HOP92 cells after 48 hrs by sulforhodamine B assay; conditions: HOP-92, 48 h; in short: as §1
[21] = tested on: SK-MEL-28; experiment: Growth inhibition of human SK-MEL-28 cells after 48 hrs by sulforhodamine B assay; conditions: SK-MEL-28, 48 h; in short: as §1
[22] = Growth inhibition of human […] cells after 48 hrs by sulforhodamine B assay; in short: as §1
[23] = tested on: SK-MEL-2; experiment: Growth inhibition of human SK-MEL-2 cells after 48 hrs by sulforhodamine B assay; conditions: SK-MEL-2, 48 h; in short: as §1
[24] = tested on: HCT-15; experiment: Growth inhibition of human HCT15 cells after 48 hrs by sulforhodamine B assay; conditions: HCT-15, 48 h; in short: as §1
[25] = tested on: SF-539; experiment: Growth inhibition of human SF539 cells after 48 hrs by sulforhodamine B assay; conditions: SF-539, 48 h; in short: as §1
[26] = tested on: SW-620; experiment: Growth inhibition of human SW620 cells after 48 hrs by sulforhodamine B assay; conditions: SW-620, 48 h; in short: as §2
[27] = tested on: ACHN; experiment: Growth inhibition of human ACHN cells after 48 hrs by sulforhodamine B assay
[28] = read-out: pLC50 (the source's name) (converted)

Nc1cc(N)c2nc(-c3ccccc3)c(NCc3ccc(F)cc3)nc2c1
GI50 [1]: 12.9 µM
LC50 (concentration causing 50% net cell death) [1]: > 100 µM
TGI ([1]; read-out: pTGI (converted)): > 100 µM
GI50 [2]: 2.14 µM
LC50 [2]: > 100 µM
TGI ([2]; read-out: pTGI (converted)): 5.01 µM
GI50 [3]: 2.4 µM
LC50 (50% net cell kill concentration) [3]: 8.91 µM
TGI ([3]; read-out: pTGI (converted)): 4.57 µM
GI50 [4]: 4.37 µM
LC50 [4]: > 100 µM
TGI ([4]; read-out: pTGI (converted)): > 100 µM
GI50 [5]: 2.45 µM
CC50 [5, 28]: 28.2 µM
TGI ([5]; read-out: pTGI (converted)): 5.75 µM
GI50 [6]: 22.4 µM
LC50 [6]: > 100 µM
TGI ([6]; read-out: pTGI (converted)): 47.9 µM
GI50 [7]: 3.89 µM
LC50 [7]: > 100 µM
TGI ([7]; read-out: pTGI (converted)): > 100 µM
GI50 [8]: 4.07 µM
LC50 (concentration giving 50% net cell death) [8]: > 100 µM
TGI ([8]; read-out: pTGI (converted)): > 100 µM
GI50 [9]: 1.51 µM
CC50 [9, 28]: 9.77 µM
TGI ([9]; read-out: pTGI (converted)): 3.8 µM
GI50 [10]: 7.59 µM
CC50 [10, 28]: 64.6 µM
TGI ([10]; read-out: pTGI (converted)): 23.4 µM
GI50 [11]: 3.16 µM
LC50 [11]: > 100 µM
TGI ([11]; read-out: pTGI (converted)): 12.6 µM
GI50 [12]: 1.91 µM
LC50 (50% net cell kill) [12]: 8.71 µM
TGI ([12]; read-out: pTGI (converted)): 4.07 µM
GI50 [13]: 1.7 µM
CC50 [13, 28]: 6.31 µM
TGI ([13]; read-out: pTGI (converted)): 3.24 µM
GI50 [14]: 1.51 µM
LC50 [14]: 6.61 µM
TGI ([14]; read-out: pTGI (converted)): 3.16 µM
GI50 [15]: 17 µM
CC50 [15, 28]: 57.5 µM
TGI ([15]; read-out: pTGI (converted)): 30.9 µM
GI50 [16]: 23.4 µM
CC50 [16, 28]: > 100 µM
TGI ([16]; read-out: pTGI (converted)): 56.2 µM
GI50 [17]: 12.3 µM
CC50 [17, 28]: 60.3 µM
TGI ([17]; read-out: pTGI (converted)): 26.9 µM
GI50 [18]: 15.5 µM
CC50 [18, 28]: 56.2 µM
TGI ([18]; read-out: pTGI (converted)): 29.5 µM
GI50 [19]: 17.8 µM
LC50 [19]: 69.2 µM
TGI ([19]; read-out: pTGI (converted)): 34.7 µM
GI50 [20]: 3.31 µM
LC50 (50% net cell death) [20]: > 100 µM
TGI ([20]; read-out: pTGI (converted)): 6.92 µM
GI50 [21]: 1.91 µM
CC50 [21, 28]: 7.41 µM
TGI ([21]; read-out: pTGI (converted)): 3.8 µM
GI50 [22]: 2.51 µM
LC50 [22]: > 100 µM
TGI ([22]; read-out: pTGI (converted)): 6.31 µM
GI50 [23]: 5.25 µM
CC50 [23, 28]: > 100 µM
TGI ([23]; read-out: pTGI (converted)): > 100 µM
GI50 [24]: 3.31 µM
LC50 [24]: > 100 µM
TGI ([24]; read-out: pTGI (converted)): 19.1 µM
GI50 [25]: 1.82 µM
LC50 [25]: 6.92 µM
TGI ([25]; read-out: pTGI (converted)): 3.55 µM
GI50 [26]: 2.19 µM
CC50 [26, 28]: > 100 µM
TGI ([26]; read-out: pTGI (converted)): 9.55 µM
GI50 [27]: 1.7 µM
CC50 [27, 28]: 5.62 µM
TGI ([27]; read-out: pTGI (converted)): 3.09 µM
